Data set [1] concerns Schistosoma mansoni. Briefly: Antiparasitic activity against schistosomula stage of Schistosoma mansoni assessed as parasite viability at 10 to 20 uM after 5 days by microscopy relative to control. The data set is classed as functional, organism-based. Summed up: (§1)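 Microscopy viability: 2,000 schistosomula per well in M199 (10 mM HEPES, pH 7.4, supplemented), 37°C, 5% CO2; inhibitor at 10 or 20 µM in DMSO, medium refreshed daily, up to 5 days. Dead larvae scored by granular appearance, tegumental defects and lack of motility; ≥300 larvae per time point; % viable larvae. Three biological replicates in duplicate.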

For data set [2], the system named is Schistosoma mansoni. Put plainly: Antiparasitic activity against adult Schistosoma mansoni assessed as separation of male and female worm pairs at 20 uM after 5 days by microscopy relative to control. The data set is classed as functional. An outline of the steps: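 Hamster-perfused worm pairs, ten per well in 2 mL buffered supplemented M199 (10 mM HEPES, pH 7.4), 37°C, 5% CO2, pre-cultured 5 days, then inhibitor in DMSO at 10 or 20 µM; medium and compound renewed daily. Pairs still coupled counted daily by microscopy for up to 5 days. Two biological replicates in triplicate.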

Data set [3] relates to Schistosoma mansoni. Briefly: Antiparasitic activity against schistosomula stage of Schistosoma mansoni assessed as parasite viability at 10 uM measured within 2 days by microscopy. In kind it is functional, organism-based. An outline of the steps: as §1
The test system of data set [4] is Schistosoma mansoni. Put plainly: Antiparasitic activity against adult Schistosoma mansoni assessed as reduction in egg lying at 20 uM after 5 days by microscopy relative to control. In kind it is functional. Also noted: scale not given: the % may be the effect or the level left. Summed up: (§2)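 Adult worm pairs perfused from infected hamsters; ten pairs per well in 2 mL M199 (pH 7.4, 10 mM HEPES, supplemented as for schistosomula), 37°C, 5% CO2. Cultured 5 days before adding inhibitors in DMSO; medium and inhibitor refreshed daily. Eggs in recovered, centrifuged medium counted by microscopy. Two biological replicates in triplicate.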

Data set [5] concerns Schistosoma mansoni. Put plainly: Antiparasitic activity against schistosomula stage of Schistosoma mansoni assessed as parasite viability at 20 uM after 48 hrs by Alamar Blue assay relative to control. In kind it is functional. Summed up:
(§3)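 Mechanically transformed S. mansoni schistosomula, 100 per well, in Medium 199 with 10% FCS, penicillin, streptomycin and rifampicin, held 3 h at 37°C/5% CO2 before use. […] Resazurin added at 48 h; fluorescence (ex 530/em 590 nm) read 24 h later, corrected for drug-medium background. Ethanol-killed larvae as dead control. Triplicate wells, two biological replicates.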

For the next data set, the system named is HEK293. Briefly: Cytotoxicity against HEK293 cells assessed as cell viability after 24 hrs by Alamar Blue assay. The data set is classed as cell-based. As to conditions: Homo sapiens, HEK293, 24 h. Summed up: (§4)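 AlamarBlue added after 24 h, incubated a further 21 h; resorufin fluorescence ex 560/em 590 nm. Triplicates; viability relative to untreated cells; daunorubicin positive control.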
On the technique in general: The colour change of resazurin is a common sign of viable cells or microbes.

Data set [6] deals with Schistosoma mansoni. Briefly: Antiparasitic activity against schistosomula stage of Schistosoma mansoni assessed as parasite viability at 10 uM after 48 hrs by Alamar Blue assay relative to control. In kind it is functional. Summed up:
as §3

Data set [7] has as its system Schistosoma mansoni. Put plainly: Antiparasitic activity against schistosomula stage of Schistosoma mansoni assessed as parasite viability after 48 hrs by Alamar Blue assay. In kind it is functional, organism-based. An outline of the steps:
as §3

Data set [8] has as its system Schistosoma mansoni. Put plainly: Antiparasitic activity against adult Schistosoma mansoni assessed as reduction in egg lying at 10 uM after 5 days by microscopy relative to control. In kind it is functional, organism-based. An outline of the steps:
as §2

The subject of data set [9] is Schistosoma mansoni. Briefly: Antiparasitic activity against schistosomula stage of Schistosoma mansoni assessed as parasite viability at 20 uM after 1 to 2 days by microscopy. In kind it is functional, organism-based. Summed up: as §1
Data set [10] in a line: Cytotoxicity against HEK293 cells assessed as cell viability at 50 uM after 24 hrs by Alamar Blue assay relative to control. The data set is classed as cell-based. As to conditions: human, read-out: Activity. Summed up: as §4

Activity calls are given as the source filed them. The calls are words filed in the database; no cut-off is given here.

Broadly, the IC50 is the concentration needed to halve the response being measured. One may read the EC50 as the concentration needed to bring the measured effect to its halfway point. As for `COc1ccc(C(=O)NO)cc1NC(=O)c1ccc(-c2ccccc2)cc1`, the outcome in the data set with Schistosoma mansoni [1] was inactive. The Activity in the data set on Schistosoma mansoni [2] was 90%; in the data set on Schistosoma mansoni [4], 80%; in the data set on Schistosoma mansoni [5] it was 33.4%; with Schistosoma mansoni [6], 64.8%; with Schistosoma mansoni [7] it was “Dose-dependent effect”. Moreover, the outcome in the data set on Schistosoma mansoni [3], in the data set with Schistosoma mansoni [8] and in the data set with Schistosoma mansoni [9] was Active. Further, the IC50 with HEK293 was 199 µM. Also, the EC50 in the data set with Schistosoma mansoni [7] is 16.1 µM. Besides, the viability at 24 h, 50 µM in data set [10] stood at 12.3%.

The record behind these values is ChEMBL document CHEMBL3797085, “Structure-Based Design and Synthesis of Novel Inhibitors Targeting HDAC8 from Schistosoma mansoni for the Treatment of Schistosomiasis” (J Med Chem, 2016).
